These results are taken from PubChem BioAssay.

Active and inactive are the calls of the source.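 How the source made its calls, unless noted: active means GFP response above 150% of the DMSO level; inconclusive means fewer than 70 events counted for a yeast strain; inactive means the rest.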

Assay [1] can be described thus: hit retest on RPL19A-GFP reporter strain – cell-based, S. cerevisiae, flow cytometry, cherry picks, mother/daughter gates, confirmation (AID 2270;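 active means GFP response below 50% of the DMSO control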). Particulars: 3 h, at 10 µM, stronger effect = lower value, 100 = same GFP as DMSO wells. Background: In flow cytometry, cells or beads pass a laser one at a time.
A short description of assay [2]: yeast TOR pathway reporter LAP4-GFP change – cell-based, cherry picks, flow cytometry, mother/daughter gates, confirmation (AID 2271;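 active means GFP response above 150% of the DMSO control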;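 further: ratio of sample to DMSO plate mean so 100% equals DMSO level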). Particulars: S. cerevisiae LAP4-GFP strain, 3 h, at 10 µM, stronger effect = higher value, 100 means same as DMSO control. Put shortly: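 Material: Alexa Fluor 633-labelled Saccharomyces cerevisiae GFP-fusion strain, single-plex | Amount: Yeast cells seeded at OD600 of 0.2 | Buffer or medium: SC growth medium | Schedule: 3 h exposure, 30 °C | Measured by: HT flow cytometry, GFP fluorescence channel | Evaluation: % GFP response vs DMSO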

A short description of assay [3]: TOR pathway reporter MEP2-GFP, retest of hits – S. cerevisiae, flow cytometry GFP, cherry picks, confirmation (AID 2272;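 active means GFP response above 150% of the DMSO control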;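 further: ratio of well signal to plate DMSO mean so 100% equals DMSO level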). The note with it: S. cerevisiae MEP2-GFP strain, 3 h, at 10 µM, stronger effect = higher value.
Assay [4] can be described thus: yeast AGP1-GFP fluorescence change, single-dose – cell-based, flow cytometry, S. cerevisiae, cherry picks, confirmation (AID 2273).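 Further: median GFP channel fluorescence over the whole cell population gate.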 The note with it: S. cerevisiae AGP1-GFP strain, 3 h, at 10 µM.
Assay [5] in a line: TOR pathway CIT2 reporter hit retest – S. cerevisiae, GFP fusion, cherry picks, mother/daughter gates, confirmation (AID 2274). The note with it: S. cerevisiae CIT2-GFP strain, flow cytometry, 3 h, at 10 µM, stronger effect = higher value.
[6] abbreviates: measured here: daughter cell gate.
Where [7] appears, read: measured here: mother cell gate.
The mark [8] stands for this setting: measured here: daughter cell gate response.
Setting [9] is: measured here: mother cell gate response.

Consider `C/C(=N\NC(=O)c1cc2ccccc2cc1O)c1ccccn1`, for which the GFP response vs DMSO in assay [1] was 106% (inactive); in assay [1] (setting [6]) it was 103%; in assay [1] (setting [7]), 98.1%; in assay [3], 126% (inactive). Besides, the GFP response relative to DMSO in assay [2] is 234% (active); in assay [2] (setting [8]), 147%; in assay [2] (setting [9]) it was 231%. The GFP response, % of DMSO is 109% (inactive) in assay [4], 132% (inactive) in assay [5], 113% in assay [5] (setting [6]) and 120% in assay [5] (setting [7]).

Take `Cc1cc(N=Nc2ccccc2C(=O)O)c(C)c(C)c1O`: the GFP response vs DMSO in assay [1] is 99.8% (inactive); in assay [1] (setting [6]) it was 99.4%; in assay [1] (setting [7]) it was 99.3%; in assay [3] it was 114% (inactive). Also, the figures for the GFP response relative to DMSO in assay [2], in assay [2] (setting [8]) and in assay [2] (setting [9]) were 108% (inactive), 109% and 108%, respectively. The GFP response, % of DMSO in assay [4] was 98.4% (inactive); in assay [5], 126% (inactive); in assay [5] (setting [6]) it was 129%; in assay [5] (setting [7]), 125%.

`Cc1ccsc1C(=O)N(Cc1nnc(-c2ccccc2Cl)o1)C1CC1`: the GFP response vs DMSO was 95.8% (inactive) in assay [1], 97.3% in assay [1] (setting [6]), 95.2% in assay [1] (setting [7]) and 103% (inactive) in assay [3]. The GFP response relative to DMSO in assay [2] was 98.9% (inactive); in assay [2] (setting [8]), 96%; in assay [2] (setting [9]), 100%. In addition, the GFP response, % of DMSO is 102% (inactive) in assay [4], 100% (inactive) in assay [5], 99.3% in assay [5] (setting [6]) and 99.3% in assay [5] (setting [7]).

On to `CCC(=O)Nc1cccc(C(=O)/C=C/c2cc(Br)ccc2OC)c1`, for which the GFP response vs DMSO in assay [1] was 98.8% (inactive); in assay [1] (setting [6]), 99.2%; in assay [1] (setting [7]), 97.7%; in assay [3] it was 104% (inactive). Besides, the results for the GFP response relative to DMSO in assay [2], in assay [2] (setting [8]) and in assay [2] (setting [9]) were 103% (inactive), 98.7% and 110%, respectively. Also, the GFP response, % of DMSO is 97.2% (inactive) in assay [4], 93.9% (inactive) in assay [5], 94.8% in assay [5] (setting [6]) and 91.2% in assay [5] (setting [7]).

As for `Cc1ccc(-n2nnnc2C(Cl)(Cl)c2nnnn2-c2ccc(C)cc2)cc1`, the GFP response vs DMSO was 99.7% (inactive) in assay [1], 98.8% in assay [1] (setting [6]), 98.6% in assay [1] (setting [7]) and 112% (inactive) in assay [3]. Besides, the results for the GFP response relative to DMSO in assay [2], in assay [2] (setting [8]) and in assay [2] (setting [9]) were 136% (inactive), 120% and 139%, respectively. Moreover, the GFP response, % of DMSO in assay [4] was 100% (inactive); in assay [5], 105% (inactive); in assay [5] (setting [6]), 106%; in assay [5] (setting [7]), 100%.

With `CSc1ccc(/C=N/NC(=O)c2ccc(O)cc2)cc1`, the GFP response vs DMSO in assay [1] was 97.8% (inactive); in assay [1] (setting [6]) it was 98.1%; in assay [1] (setting [7]), 98.5%; in assay [3], 103% (inactive). Further, the GFP response relative to DMSO in assay [2] was 97% (inactive); in assay [2] (setting [8]), 97.5%; in assay [2] (setting [9]), 96.2%. Besides, the GFP response, % of DMSO was 103% (inactive) in assay [4], 103% (inactive) in assay [5], 103% in assay [5] (setting [6]) and 103% in assay [5] (setting [7]).

As to `Cc1cc(C(=O)Nc2nc(-c3ccccn3)cs2)ccc1[N+](=O)[O-]`, the GFP response vs DMSO in assay [1] is 104% (inactive); in assay [1] (setting [6]), 107%; in assay [1] (setting [7]), 97.2%; in assay [3] it was 107% (inactive). The GFP response relative to DMSO is 158% (active) in assay [2], 149% in assay [2] (setting [8]) and 155% in assay [2] (setting [9]). Besides, the GFP response, % of DMSO in assay [4] is 84.3% (inactive); in assay [5], 105% (inactive); in assay [5] (setting [6]) it was 110%; in assay [5] (setting [7]) it was 99.3%.

`CC1CCCN(CCCNC(=O)C2CCN(S(=O)(=O)N3CCC4(CC3)OCCO4)CC2)C1` (centres undefined): the GFP response vs DMSO in assay [1] was 96.4% (inactive); in assay [1] (setting [6]), 96.1%; in assay [1] (setting [7]), 98.5%; in assay [3], 96.2% (inactive). The values for the GFP response relative to DMSO in assay [2], in assay [2] (setting [8]) and in assay [2] (setting [9]) were 97.9% (inactive), 97.6% and 96.1%, respectively. The GFP response, % of DMSO was 98.9% (inactive) in assay [4], 105% (inactive) in assay [5], 106% in assay [5] (setting [6]) and 106% in assay [5] (setting [7]).

As to `Cc1cc(NCCCN2CCOCC2)n2nc(C)c(-c3ccc(F)cc3)c2n1`, the GFP response vs DMSO in assay [1] was 95.3% (inactive); in assay [1] (setting [6]), 95.9%; in assay [1] (setting [7]), 95.6%; in assay [3], 103% (inactive). Also, the results for the GFP response relative to DMSO in assay [2], in assay [2] (setting [8]) and in assay [2] (setting [9]) were 104% (inactive), 97.5% and 105%, respectively. Besides, the GFP response, % of DMSO in assay [4] is 101% (inactive); in assay [5], 97.2% (inactive); in assay [5] (setting [6]), 95.8%; in assay [5] (setting [7]) it was 99.3%.

With `Cc1cc(C)c(S(=O)(=O)ON2C(=O)c3ccccc3C2=O)cc1C`, the GFP response vs DMSO in assay [1] was 88.4% (inactive); in assay [1] (setting [6]), 90.8%; in assay [1] (setting [7]), 76.7%; in assay [3], 114% (inactive). Further, the GFP response relative to DMSO was 255% (active) in assay [2], 209% in assay [2] (setting [8]) and 252% in assay [2] (setting [9]). The GFP response, % of DMSO in assay [4] is 97.5% (inactive); in assay [5] it was 102% (inactive); in assay [5] (setting [6]), 98.3%; in assay [5] (setting [7]), 71.1%.

In the case of `COc1ccc(N2CCN(C(=O)c3ccc(Br)cc3)CC2)c([N+](=O)[O-])c1`, the GFP response vs DMSO in assay [1] was 114% (inactive); in assay [1] (setting [6]), 80.2%; in assay [1] (setting [7]), 102%; in assay [3], 132% (inactive). The GFP response relative to DMSO was 208% (active) in assay [2], 131% in assay [2] (setting [8]) and 192% in assay [2] (setting [9]). Besides, the GFP response, % of DMSO in assay [4] is 153% (active); in assay [5], 105% (inactive); in assay [5] (setting [6]), 82.5%; in assay [5] (setting [7]), 90.8%.

As to `CCN(CC)C(=O)Cn1c(C)c(/C=C/c2cc[n+](C)cc2)c2ccccc21`, the GFP response vs DMSO was 107% (inactive) in assay [1], 106% in assay [1] (setting [6]), 106% in assay [1] (setting [7]) and 126% (inactive) in assay [3]. Further, the GFP response relative to DMSO in assay [2] is 108% (inactive); in assay [2] (setting [8]) it was 110%; in assay [2] (setting [9]), 107%. The GFP response, % of DMSO in assay [4] was 98.6% (inactive); in assay [5], 109% (inactive); in assay [5] (setting [6]), 110%; in assay [5] (setting [7]), 105%.

With `Cc1cccc(/C(N)=N/OC(=O)C23CC4CC(CC(C4)C2)C3)c1`, the GFP response vs DMSO in assay [1] is 102% (inactive); in assay [1] (setting [6]), 101%; in assay [1] (setting [7]), 101%; in assay [3] it was 108% (inactive). Moreover, the GFP response relative to DMSO is 113% (inactive) in assay [2], 108% in assay [2] (setting [8]) and 119% in assay [2] (setting [9]). The GFP response, % of DMSO is 85% (inactive) in assay [4], 123% (inactive) in assay [5], 111% in assay [5] (setting [6]) and 127% in assay [5] (setting [7]).

In the case of `O=C1c2cccc3cccc(c23)C(=O)N1c1cccnc1`, the GFP response vs DMSO is 100% (inactive) in assay [1], 102% in assay [1] (setting [6]), 101% in assay [1] (setting [7]) and 98.3% (inactive) in assay [3]. The GFP response relative to DMSO in assay [2] is 85% (inactive); in assay [2] (setting [8]), 86.4%; in assay [2] (setting [9]), 85.5%. The GFP response, % of DMSO in assay [4] is 98.7% (inactive); in assay [5] it was 99.7% (inactive); in assay [5] (setting [6]), 105%; in assay [5] (setting [7]), 98.5%.
